Data set [1] in a line: Partition coefficient (logP). In kind it is physicochemical. The following applies: octanol/water.
For data set [2], the target named is T1, Muscarinic acetylcholine receptor M2 (Sus scrofa, UniProt P06199).
T1 sequence (P06199 whole entry): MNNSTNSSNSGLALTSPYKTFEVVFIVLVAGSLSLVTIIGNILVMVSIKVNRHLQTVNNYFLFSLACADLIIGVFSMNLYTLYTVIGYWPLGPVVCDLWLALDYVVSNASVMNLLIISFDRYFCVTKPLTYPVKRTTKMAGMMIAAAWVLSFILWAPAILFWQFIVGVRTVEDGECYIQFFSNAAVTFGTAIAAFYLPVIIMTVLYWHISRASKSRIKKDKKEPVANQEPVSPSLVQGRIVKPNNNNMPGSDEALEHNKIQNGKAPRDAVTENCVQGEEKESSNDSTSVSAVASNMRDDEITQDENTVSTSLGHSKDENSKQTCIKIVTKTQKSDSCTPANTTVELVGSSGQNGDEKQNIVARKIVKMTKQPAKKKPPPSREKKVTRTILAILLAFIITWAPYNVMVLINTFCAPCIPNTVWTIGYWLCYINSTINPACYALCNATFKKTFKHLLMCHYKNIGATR
The data set is described as follows: Inhibition of [3H]- N-methyl-scopolamine ([3H]NMS) dissociation from porcine cardiac M2-receptors. The following applies: read-out: Log 1/EC50 (converted). A digest of the protocol: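 Porcine heart ventricular myocardium homogenate, stored at −80 °C. Membranes preincubated 30 min with [3H]NMS in 3 mM MgHPO4, 50 mM Tris, pH 7.3, 37 °C. Dissociation started with 1 µM atropine, with or without test compound. Bound ligand collected by filtration and counted by liquid scintillation. Monoexponential fit gave apparent k−1; EC50 for k−1 reduced to 50% of control, from four-parameter logistic fit.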

For `CC(C)SC1c2ccccc2C(=O)N1CCC[N+](C)(C)CCCCCC[N+](C)(C)CCCN1C(=O)c2ccccc2C1SC(C)C` (centres undefined), the log partition coefficient (logP) (commonly a log measure of how a compound divides between an organic and an aqueous phase) in data set [1] worked out at 2.92. Moreover, the EC50 in data set [2] was 1.26 µM.

`COC1c2ccccc2C(=O)N1CCC[N+](C)(C)CCCCCC[N+](C)(C)CCCN1C(=O)c2ccccc2C1OC` (centres undefined) showed a logP in data set [1] of 1.72. Also, in data set [2], the EC50 was 6.76 µM.

Molecule `C[N+](C)(CCCCCC[N+](C)(C)CCCN1C(=O)c2ccccc2C1c1ccccc1)CCCN1C(=O)c2ccccc2C1c1ccccc1` (centres undefined) displayed a lipophilicity (logP) in data set [1] of 3.4. Also, in data set [2], the EC50 was 0.794 µM.

`C[N+](C)(CCCCCC[N+](C)(C)CCCN1C(=O)c2ccccc2/C1=C\c1ccccc1)CCCN1C(=O)c2ccccc2/C1=C/c1ccccc1` came in with a logP in data set [1] of 2.96. Further, the EC50 in data set [2] was 0.0661 µM.

`C[N+](C)(CCCCCC[N+](C)(C)CCCN1C(=O)c2ccccc2/C1=C\c1ccccc1)CCCN1C(=O)c2ccccc2/C1=C\c1ccccc1` came in with a logP in data set [1] of 2.96. Further, the EC50 in data set [2] was 0.0708 µM.

In the case of `C[N+](C)(CCCCCC[N+](C)(C)CCCN1C(=O)c2ccccc2/C1=C/c1ccccc1)CCCN1C(=O)c2ccccc2/C1=C/c1ccccc1`, the log partition coefficient (logP) in data set [1] amounted to 2.96. In addition, in data set [2], the EC50 was 0.0851 µM.

As to `C[N+](C)(CCCCCC[N+](C)(C)CCCN1C(=O)c2ccccc2C1=O)CCCN1C(=O)c2ccccc2C1=O`, the logP in data set [1] is 1.46. The EC50 in data set [2] is 1.41 µM.

In turn, `C[N+](C)(CCCCCC[N+](C)(C)CCCN1Cc2ccccc2C1=O)CCCN1Cc2ccccc2C1=O` displayed a logP in data set [1] of 1.55. Moreover, in data set [2], the EC50 was 2 µM.

`C[N+](C)(CCCCCC[N+](C)(C)CCCN1C(=O)c2ccccc2C1O)CCCN1C(=O)c2ccccc2C1O` (centres undefined) showed a logP in data set [1] of 1.45. The EC50 in data set [2] was 6.03 µM.

In turn, `CC(C)OC1c2ccccc2C(=O)N1CCC[N+](C)(C)CCCCCC[N+](C)(C)CCCN1C(=O)c2ccccc2C1OC(C)C` (centres undefined) returned a logP in data set [1] of 2.48. Besides, in data set [2], the EC50 was 1.58 µM.

With `CCOC1c2ccccc2C(=O)N1CCC[N+](C)(C)CCCCCC[N+](C)(C)CCCN1C(=O)c2ccccc2C1OCC` (centres undefined), the log partition coefficient (logP) in data set [1] came to 2.07. Also, the EC50 in data set [2] was 2.29 µM.

Molecule `C[N+](C)(CCCCCC[N+](C)(C)CCCN1C(=O)c2ccccc2C1Cc1ccccc1)CCCN1C(=O)c2ccccc2C1Cc1ccccc1` (centres undefined) registered a logP in data set [1] of 3.65. Further, the EC50 in data set [2] was 1 µM.

(Values after ChEMBL document CHEMBL1133727, “Structure-activity relationships in a series of bisquaternary bisphthalimidine derivatives modulating the muscarinic M(2)-receptor allosterically” (J Med Chem, 2000).)
